This passage reports Activity results from ChEMBL document CHEMBL1938366, “Synthesis and biological activity of novel barbituric and thiobarbituric acid derivatives against non-alcoholic fatty liver disease” (Eur J Med Chem, 2011).

Data set [1] deals with 3T3-L1. Description: Induction of adipogenesis in mouse 3T3L1 cells assessed as increase of adiponectin expression at 10 uM after 8 to 12 days relative to control. The format is functional.
In data set [2] the test system is 3T3-L1. Description: Induction of adipogenesis in mouse 3T3L1 cells assessed as decrease of leptin level at 10 uM after 24 hrs (reference value: 3089.21 +/- 33.37 pg/ml). The format is functional.
Data set [3] concerns 3T3-L1. Put plainly: Cytotoxicity against mouse 3T3L1 cells assessed as glucose consumption at 10 uM by MTT assay. The format is cell-based. The conditions noted are these: 3t3-l1, 10 µM. In general terms: Tetrazolium dyes change colour on reduction, which living cells bring about.
Data set [4] has as its system 3T3-L1. Description: Induction of adipogenesis in mouse 3T3L1 cells assessed as increase of adiponectin level at 10 uM after 8 to 12 days (reference value: 843.78 +/- 20.61 ng/ml). The format is functional.
Data set [5] relates to Rattus norvegicus. Put plainly: Hepatoprotective activity against high fat/high calorie diet-induced non-alcoholic fatty liver disease in Wistar rat assessed as decreased HDL cholesterol levels at 50 mg/kg, po qd for 4 weeks by radioimmunoassay (reference value: 1.20 +/- 0.43 mM). The format is functional.
Data set [6] concerns Rattus norvegicus. Description: Hepatoprotective activity against high fat/high calorie diet-induced non-alcoholic fatty liver disease in Wistar rat assessed as decreased visceral fat assessed per 100 gram of body weight at 50 mg/kg, po qd for 4 weeks (reference value: 4.95 +/- 0.95 g/100g BW). The format is functional.
The subject of data set [7] is Rattus norvegicus. Description: Hepatoprotective activity against high fat/high calorie diet induced NAFLD in Wistar rat assessed as restoration of liver cells at 50 mg/kg, po qd for 4 weeks by oil red O and H & E staining. Also on record: dose 50 mg/kg. The format is functional, organism-based. The method, boiled down:
(§1)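 Male Wistar rats on a high-fat/high-calorie diet were given compound orally at 50 mg/kg once daily for 4 weeks, suspended in Tween 80 and 5% saline. Liver sections were then stained with Oil Red O and H&E and compared against normal-diet and untreated diet-model rats.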

Data set [8] deals with Rattus norvegicus. Description: Hepatoprotective activity against high fat/high calorie diet-induced non-alcoholic fatty liver disease in Wistar rat assessed as decreased body weight at 50 mg/kg, po qd for 4 weeks (reference value: 431 +/- 19.4 g). The format is functional.
The test system of data set [9] is Rattus norvegicus. Put plainly: Hepatoprotective activity against high fat/high calorie diet-induced non-alcoholic fatty liver disease in Wistar rat assessed as decreased LDL cholesterol levels at 50 mg/kg, po qd for 4 weeks by radioimmunoassay (reference value: 0.97 +/- 0.31 mM). The format is functional.
Data set [10] concerns Rattus norvegicus. Description: Hepatoprotective activity against high fat/high calorie diet-induced non-alcoholic fatty liver disease in Wistar rat assessed as decreased triglyceride levels at 50 mg/kg, po qd for 4 weeks by radioimmunoassay (reference value: 2.38 +/- 1.20 mM). The format is functional.
In data set [11] the test system is Rattus norvegicus. Put plainly: Hepatoprotective activity against high fat/high calorie diet-induced non-alcoholic fatty liver disease in Wistar rat assessed as serum leptin levels at 50 mg/kg, po qd for 4 weeks (reference value: 7.59 +/- 2.36 ng/ml). The format is functional.
Data set [12] relates to Rattus norvegicus. Put plainly: Hepatoprotective activity against high fat/high calorie diet-induced non-alcoholic fatty liver disease in Wistar rat assessed as decreased liver weight at 50 mg/kg, po qd for 4 weeks (reference value: 21.4 +/- 3.1 g). The format is functional.
The subject of data set [13] is Rattus norvegicus. Description: Hepatoprotective activity against high fat/high calorie diet-induced non-alcoholic fatty liver disease in Wistar rat assessed as reduction of fat accumulation in liver cells at 50 mg/kg, po qd for 4 weeks by oil red O and H & E staining. The format is functional, organism-based. Further details: dose 50 mg/kg. The method, boiled down:
as §1

In data set [14] the test system is Rattus norvegicus. Put plainly: Toxicity in high fat/high calorie diet-induced non-alcoholic fatty liver disease Wistar rat model assessed as physiological signs of toxicity at 50 mg/kg, po qd for 4 weeks. The format is organism-based. Also on record: dose 50 mg/kg, route oral. Conditions: in vivo, 672 h.
Data set [15] has as its system Rattus norvegicus. Description: Hepatoprotective activity against high fat/high calorie diet-induced non-alcoholic fatty liver disease in Wistar rat assessed as decrease in liver/body weight ratio at 50 mg/kg, po qd for 4 weeks (reference value: 4.95 %). Also on record: scale not given: the % may be the effect or the level left. The format is functional.
In data set [16] the test system is Rattus norvegicus. Put plainly: Hepatoprotective activity against high fat/high calorie diet-induced non-alcoholic fatty liver disease in Wistar rat assessed as decreased FBS at 50 mg/kg, po qd for 4 weeks by radioimmunoassay (reference value: 9.23 +/- […] mM). The format is functional.
The subject of data set [17] is Rattus norvegicus. Description: Hepatoprotective activity against high fat/high calorie diet-induced non-alcoholic fatty liver disease in Wistar rat assessed as insulin at 50 mg/kg, po qd for 4 weeks (reference value: 36.32 +/- 2.97 uU/ml). The format is functional.
For data set [18], the system named is Rattus norvegicus. Put plainly: Hepatoprotective activity against high fat/high calorie diet-induced non-alcoholic fatty liver disease in Wistar rat assessed as serum adiponectin levels at 50 mg/kg, po qd for 4 weeks (reference value: 10.49 +/- 2.59 ng/ml). The format is functional.
The subject of data set [19] is Rattus norvegicus. Put plainly: Toxicity in high fat/high calorie diet-induced non-alcoholic fatty liver disease Wistar rat model assessed as abnormal behavioral at 50 mg/kg, po qd for 4 weeks. Conditions: in vivo, 672 h. The format is organism-based. Also on record: dose 50 mg/kg, route oral.
The test system of data set [20] is Rattus norvegicus. Put plainly: Hepatoprotective activity against high fat/high calorie diet-induced non-alcoholic fatty liver disease in Wistar rat assessed as decreased ALT levels at 50 mg/kg, po qd for 4 weeks (reference value: 47.52 +/- 4.98 u/l). The format is functional.
The test system of data set [21] is Rattus norvegicus. Description: Hepatoprotective activity against high fat/high calorie diet-induced non-alcoholic fatty liver disease in Wistar rat assessed as HOMA-IR levels at 50 mg/kg, po qd for 4 weeks (reference value: 15.31 +/- 0.22). The format is functional.
Data set [22] deals with HepG2. Put plainly: Cytotoxicity against human HepG2 cells assessed as glucose consumption at 10 uM by MTT assay in presence of insulin. The format is cell-based. The conditions noted are these: hepg2, 10 µM. A digest of the protocol: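 HepG2 cells; glucose consumption measured with insulin co-present at 0.1 µM. Full procedure given in supplementary data (S3).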
Data set [23] relates to HepG2. Put plainly: Cytotoxicity against human HepG2 cells assessed as glucose consumption at 10 uM by MTT assay. The format is cell-based. Conditions: hepg2, 10 µM.

Calls of active or inactive are those of the source. The rule behind the calls is not given here.

As to `Cc1ccc(NC(=O)COc2ccc(C=C3C(=O)NC(=S)NC3=O)cc2)nc1`, the Activity was 146.94% in data set [1], 1514.81 pg/mL in data set [2], “Non-toxic” in [3] and 1239.44 ng/mL in data set [4].

On to `O=C(COc1ccc(C=C2C(=O)NC(=O)NC2=O)cc1)Nc1ccc(F)c(F)c1`, for which the Activity in data set [1] was 143.8%; in [2], 1571.98 pg/mL; in data set [3], “Non-toxic”; in [4] it was 1322.02 ng/mL.

`O=C(COc1ccc(C=C2C(=O)NC(=O)NC2=O)cc1)Nc1ccccc1`: the Activity was 135.18% in [1], 1856.32 pg/mL in [2], “Non-toxic” in data set [3] and 1111.73 ng/mL in [4].

For the compound `O=C(COc1ccc(C=C2C(=O)NC(=O)NC2=O)cc1)Nc1ccccn1`, the Activity in [5] worked out at 1.11 mM; in [6], 3.98 g; in [8] it was 360.5 g; in data set [1], 180.32%; in [9], 0.18 mM; in [2], 1271.98 pg/mL. The Activity in data set [10] is 1.02 mM; in data set [11], 6 ng/mL; in [12] it was 16 g; in data set [14], “Non-toxic”; in data set [15] it was 4.34%; in data set [3], “Non-toxic”. Also, the Activity in [16] is 4.73 mM; in data set [17], 33.43 uU/ml; in data set [18] it was 12.53 µg/mL; in data set [4], 1639.61 ng/mL; in data set [19], “Non-toxic”; in data set [20], 33.06 U/L. Further, the Activity in data set [21] was determined as 7.03. In addition, the result in data set [7] and in data set [13] was Active.

Take `CN(CCOc1ccc(CC2SC(=O)NC2=O)cc1)c1ccccn1` (stereo not drawn) [ROSIGLITAZONE]: the Activity in [22] turned out to be 29.41%; in data set [1], 157.31%; in data set [2], 1773.67 pg/mL; in data set [4], 1324.73 ng/mL; in data set [23], 15.58%.
